Experimental data of several laboratories.

COc1ccc(NC(=O)N2CCCCN3[C@H](COCCC(=O)O)[C@H](c4ccc(C#Cc5ccccc5)cc4)[C@@H]3C2)cc1  half-life (mouse; plasma; intravenous): 2 h
CC[C@H](C)[C@@H]1NC(=O)[C@@](C)(NC(=O)[C@H](CCCNC(=N)N)NC(=O)[C@H](CC(C)C)NC(=O)[C@@H](NC(=O)[C@H](CCC(N)=O)NC(=O)[C@H](CC(C)C)NC(C)=O)[C@@H](C)O)CCCC=CCCC[C@@](C)(C(=O)N[C@@H](CC(C)C)C(=O)N[C@@H](Cc2ccc3ccccc3c2)C(N)=O)NC(=O)[C@H](CCCNC(=N)N)NC(=O)[C@H](CCC(N)=O)NC1=O  half-life (male BALB/c mouse; plasma; intravenous; 10 mg/kg): 2.17 h
COc1cc2c(Nc3ccc(Cl)c(Cl)c3F)ncnc2cc1OC[C@@H]1C[C@@H]2CN(C)C[C@@H]2C1  half-life (FVB mouse; plasma; oral; 70 mg/kg; single dose): 14 h
Cc1nc(NC2Cc3cc(F)c(F)cc3C2)c2c(C)noc2n1  half-life (male Swiss mouse; plasma; oral; 20 mg/kg): 0.9 h
Nc1ccc(-c2ccncc2)cc1NC(=O)N1CCCC1  half-life (male C57BL/6 mouse; brain; intraperitoneal; 10 mg/kg): 0.462 h
COc1ccc(C(O)COc2ccc(-c3csc(-c4ccc(OCC(O)c5ccc(OC)c(OC)c5)cc4)n3)cc2)cc1OC (stereo not drawn)  half-life (C57BL/6 mouse; plasma; intravenous; 3 mg/kg): 3 h
CCNc1nc2c(c(N3CC(=O)Nc4cc(OC)ccc43)n1)CCC2  half-life (female C57BL/6 mouse; plasma; intravenous; 4 mg/kg; single dose): 0.51 h
COc1ccc2nccc(N3CCc4c(cc(Cn5ccnc5)cc4-c4cn(C)nc4C(F)(F)F)C3=O)c2c1  half-life (male CD-1 mouse; plasma; oral; 10 mg/kg): 1.2 h
OC[C@H]1O[C@@H](c2ccc(Cl)c(Cc3ccc(O[C@H]4CCOC4)cc3)c2)[C@H](O)[C@@H](O)[C@@H]1O  half-life (CD-1 mouse; plasma; oral; 10 mg/kg): 0.5 h
Cc1noc([C@H](Cc2c[nH]cn2)NC(=O)CN(CCCc2ccccc2)CC(=O)O)n1  half-life (male C57BL/6 mouse; plasma; intraperitoneal; 30 mg/kg): 0.233 h
Cn1cnc2c(F)c(Nc3ccc(Br)cc3Cl)c(C(=O)NOCCO)cc21  half-life (nude mouse; tumour; oral; 10 mg/kg; single dose, tumour-bearing): 3.7 h
Cc1ccc2cncc(N3CCc4c(cc(Cn5ccnc5)cc4-c4cn(C)nc4C(F)(F)F)C3=O)c2c1  half-life (male CD-1 mouse; plasma; intravenous; 3 mg/kg): 1.5 h
CNC(=O)c1ccccc1Nc1cc(Nc2cc(C)c(C3CCN(CCCCCCNC(=O)COc4cccc5c4C(=O)N(C4CCC(=O)NC4=O)C5=O)CC3)cc2OC(C)C)ncc1C(F)(F)F (stereo not drawn)  half-life (male Swiss mouse; plasma; intraperitoneal; 10 mg/kg): 6.1 h
CNC(=O)c1cc(OC)cc2c(N3CCc4c(cc(Cn5ccnc5)cc4-c4cn(C)nc4C(F)(F)F)C3=O)ccnc12  half-life (male CD-1 mouse; plasma; oral; 50 mg/kg): 1.1 h
CC(C)(C)c1ccc(O)c(CN(Cc2cc(C(C)(C)C)ccc2O)C2CCC(NC(N)=O)CC2)c1 (stereo not drawn)  half-life (male C57BL/6 mouse; plasma; intraperitoneal; 25 mg/kg; single dose): 2.4 h
O=C(Nc1ccc(C(F)(F)F)cc1F)N1CCC(Cc2cccc(Oc3ccc(C(F)(F)F)cn3)c2)CC1  half-life (male Swiss mouse; blood; oral; 1 mg/kg): 6 h
C=CC(=O)N1C[C@H](n2c(C#CC3CC3)c(C(=O)N[C@H](C)c3ccccc3)c3c(N)ncnc32)C[C@@H]1C  half-life (male nude mouse; plasma; oral; 6.25 mg/kg; single dose): 2.15 h
CN1CCC[C@H](CN2c3ccccc3Sc3ccccc32)C1.Cl  half-life (mouse; plasma; oral; 64 mg/kg; single dose): 4.37 h
NCC1CCN(c2nc(-c3ccncc3)nc3sc4c(c23)CCCC4)CC1  half-life (female CD-1 mouse; plasma; intravenous; 10 mg/kg): 2.8 h
C=C(C[C@H](N)C(=O)O)C(=O)NCc1ccc(F)cc1  half-life (male CD-1 mouse; plasma; intravenous; 2.5 mg/kg): 0.8 h
CC=Cc1ccc(O)c(OC)c1  half-life (mouse; lung; intranasal; 100 mg/kg): 0.521 h
CCc1cc(OC)c2nccc(N3CCc4c(cc(Cn5ccnc5)cc4-c4cn(C)nc4C(F)(F)F)C3=O)c2c1  half-life (male CD-1 mouse; plasma; oral; 50 mg/kg): 1.1 h
Oc1nc2nonc2cc1Nc1c(F)c(F)c(C(F)(F)F)c(F)c1F  half-life (male C57BL/6 mouse; plasma; oral; 10 mg/kg): > 15 h
COc1cc(OC)c2nccc(N3CCc4c(cc(Cn5ccnc5)cc4-c4cn(C)nc4C(F)(F)F)C3=O)c2c1  half-life (male CD-1 mouse; plasma; intravenous; 3 mg/kg): 0.5 h
CCc1ccc(Cc2cc([C@@H]3O[C@H](CO)[C@@H](O)[C@H](O)[C@H]3O)cc3c2CCC3)cc1  half-life (male C57BL/6 mouse; plasma; intravenous; 1 mg/kg): 2.9 h
CC(C)c1cnn2c(NCc3ccccc3)cc(NC[C@H]3CCNC[C@@H]3O)nc12  half-life (male CD-1 mouse; plasma; intravenous; 10 mg/kg): 1.9 h
Cc1nc(-c2cnc(NC(C)C)n(C)c2=O)ccc1Oc1ccnc(-c2cnn(C)c2)c1  half-life (female mouse; plasma; oral; 30 mg/kg; single dose): 15.3 h
CCc1cc(C(=O)NC)c2nccc(N3CCc4c(cc(Cn5ccnc5)cc4-c4cn(C)nc4C(F)(F)F)C3=O)c2c1  half-life (male CD-1 mouse; plasma; intravenous; 3 mg/kg): 0.8 h
COc1nc(-c2cc(C)c(N[C@@H](C)c3ccc(F)cc3)nn2)ccc1-n1cnc(C)c1  half-life (male CD-1 mouse; plasma; intravenous; 1 mg/kg; single dose): 2.93 h
C[C@H]1CCCN1Cc1nc2cc(NC(=O)c3ccc4c(cnn4C)c3)ccc2[nH]1  half-life (female BALB/c mouse; plasma; oral; 100 mg/kg): 0.83 h
COc1nc(-c2cc(C)c(N[C@@H](C)c3c(F)cc(F)cc3F)nn2)ccc1-n1cnc(C)c1  half-life (male CD-1 mouse; plasma; intravenous; 1 mg/kg; single dose): 3.1 h
Cc1cc(Nc2ccc(S(F)(F)(F)(F)F)cc2)n2ncnc2n1  half-life (male Swiss mouse; plasma; oral; 100 mg/kg; single dose): 14 h
COC(=O)CN(CCCc1ccccc1)CC(=O)N[C@@H](Cc1c[nH]cn1)c1nc(C)no1  half-life (male C57BL/6 mouse; plasma; intraperitoneal; 30 mg/kg): 0.1 h
